The Ki is the dissociation constant of the complex between target and ligand, obtained from inhibition or displacement. Lower therefore signals tighter binding.

The record followed here is ChEMBL document CHEMBL1255177, “Search for influence of spatial properties on affinity at α1-adrenoceptor subtypes for phenylpiperazine derivatives of phenytoin” (Bioorg Med Chem Lett, 2010).

Experiment [1] has as its target T1, Alpha-1D adrenergic receptor (Rattus norvegicus, UniProt P23944).
T1 sequence (P23944 whole entry): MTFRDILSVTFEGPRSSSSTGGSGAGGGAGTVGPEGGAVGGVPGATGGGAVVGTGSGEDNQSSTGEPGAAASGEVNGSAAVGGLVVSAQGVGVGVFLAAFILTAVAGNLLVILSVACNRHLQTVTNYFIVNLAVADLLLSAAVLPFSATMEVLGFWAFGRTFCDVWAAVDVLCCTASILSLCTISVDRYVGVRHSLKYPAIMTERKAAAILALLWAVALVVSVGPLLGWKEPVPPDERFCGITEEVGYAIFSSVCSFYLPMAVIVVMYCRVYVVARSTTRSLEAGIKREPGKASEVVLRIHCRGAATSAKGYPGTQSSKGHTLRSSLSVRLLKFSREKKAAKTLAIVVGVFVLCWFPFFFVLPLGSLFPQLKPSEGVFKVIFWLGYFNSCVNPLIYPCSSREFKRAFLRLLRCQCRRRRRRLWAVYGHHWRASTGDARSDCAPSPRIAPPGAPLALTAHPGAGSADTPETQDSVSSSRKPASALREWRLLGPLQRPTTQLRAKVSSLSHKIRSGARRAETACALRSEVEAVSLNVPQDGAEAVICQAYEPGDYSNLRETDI
The experiment in a line: Antagonist activity at adrenergic Alpha-1D receptor in rat aorta. Type of experiment: functional, tissue-based. Conditions: read-out: pA2 (converted). A digest of the protocol: (§1)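 Isolated tissues: guinea pig spleen (α1B), rat aorta (α1D), rat tail artery (α1A). Two cumulative noradrenaline concentration-response curves per tissue, 60 min apart, without then with antagonist. Apparent pA2 = −log[B] + log(r − 1), where r is the ratio of agonist EC50 with and without antagonist. EC50 taken at the curve midpoint. Means ± SEM, 4–8 separate experiments.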

The target in experiment [2] is T2, Alpha-1A adrenergic receptor (Rattus norvegicus, UniProt P43140).
T2 sequence (P43140 whole entry): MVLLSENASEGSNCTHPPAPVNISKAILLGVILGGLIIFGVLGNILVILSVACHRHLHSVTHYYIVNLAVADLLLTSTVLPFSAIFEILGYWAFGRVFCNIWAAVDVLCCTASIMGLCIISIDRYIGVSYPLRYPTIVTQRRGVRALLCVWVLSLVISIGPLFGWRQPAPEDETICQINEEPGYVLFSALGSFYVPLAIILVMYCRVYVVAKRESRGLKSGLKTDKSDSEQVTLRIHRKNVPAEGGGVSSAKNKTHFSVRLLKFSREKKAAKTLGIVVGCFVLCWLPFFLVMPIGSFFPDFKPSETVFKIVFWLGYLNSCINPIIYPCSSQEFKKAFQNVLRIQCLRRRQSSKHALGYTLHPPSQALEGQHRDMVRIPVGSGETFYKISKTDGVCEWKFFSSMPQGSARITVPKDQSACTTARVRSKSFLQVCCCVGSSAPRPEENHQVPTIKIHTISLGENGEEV
The experiment can be described thus: Antagonist activity at adrenergic alpha1A receptor in rat tail artery. Type of experiment: functional, tissue-based. Conditions: read-out: pA2 (converted). In a few lines: as §1

The target of experiment [3] is Alpha-1 adrenergic receptor (Rattus norvegicus). The experiment can be described thus: Binding affinity to adrenergic alpha1 receptor in rat brain.
The target of experiment [4] is Alpha-1B adrenergic receptor (Cavia porcellus). The experiment in a line: Antagonist activity at adrenergic Alpha-1B receptor in guinea pig spleen. Conditions: read-out: pA2 (converted).

`CCOC(=O)C(C)N1C(=O)N(CC(O)CN2CCN(c3ccccc3OC)CC2)C(c2ccccc2)(c2ccccc2)C1=O` (centres undefined): the Kb in experiment [1] was 70.8 nM.
Take `CN1C(=O)N(CC(O)CN2CCN(c3ccccc3F)CC2)C(c2ccccc2)(c2ccccc2)C1=O` (centres undefined): the figures for the Kb in experiment [2], in experiment [1] and in experiment [4] were 891 nM, 245 nM and 1820 nM, respectively. The same molecule had a Ki in experiment [3] of 562 nM.
On to `COC(=O)CN1C(=O)N(CC(O)CN2CCN(c3ccccc3)CC2)C(c2ccccc2)(c2ccccc2)C1=O` (centres undefined), for which, in experiment [1], the Kb was 4370 nM.
On to `COc1ccccc1N1CCN(CC(O)CN2C(=O)NC(=O)C2(c2ccccc2)c2ccccc2)CC1` (centres undefined), for which the Kb in experiment [1] is 112 nM.
Consider `CCOC(=O)CN1C(=O)N(CC(O)CN2CCN(c3ccccc3OC)CC2)C(c2ccccc2)(c2ccccc2)C1=O` (centres undefined), for which, in experiment [1], the Kb is 1350 nM.
Regarding `CCOc1ccccc1N1CCN(CC(O)CN2C(=O)N(C(C)C(=O)OC)C(=O)C2(c2ccccc2)c2ccccc2)CC1` (centres undefined), the Kb in experiment [1] is 269 nM.
With `COc1ccccc1N1CCN(CC(O)CN2C(=O)N(C)C(=O)C2(c2ccccc2)c2ccccc2)CC1` (centres undefined), in experiment [1], the Kb is 141 nM.
For the molecule `CCOc1ccccc1N1CCN(CC(O)CN2C(=O)N(C)C(=O)C2(c2ccccc2)c2ccccc2)CC1` (centres undefined), the Kb in experiment [1] was 195 nM.
`COC(=O)C(C)N1C(=O)N(CC(O)CN2CCN(c3ccccc3OC)CC2)C(c2ccccc2)(c2ccccc2)C1=O` (centres undefined): the values for the Kb in experiment [2], in experiment [1] and in experiment [4] were 155 nM, 347 nM and 851 nM, respectively. Besides, the Ki in experiment [3] is 105 nM.
As to `COC(=O)CN1C(=O)N(CC(O)CN2CCN(c3ccccc3OC)CC2)C(c2ccccc2)(c2ccccc2)C1=O` (centres undefined), the Kb in experiment [2] was 224 nM; in experiment [1] it was 295 nM; in experiment [4], 1260 nM. In experiment [3], this molecule showed a Ki of 200 nM.
